Calls of active or inactive are those of the source. Unless noted, no cut-off for these calls is given here.
Each compound was assayed against Virion infectivity factor (Human immunodeficiency virus type 1 group M subtype B (isolate NY5)(HIV-1)) (UniProt P12504) (assay: Antagonist activity against HIV-1 Vif in human MT4 cells assessed as inhibition of viral infection at 50 uM measured after 16 hrs by cell-based assay). Conditions: Human immunodeficiency virus 1.
How it was run: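 Antiviral activity was measured against wild-type HIV-1 in permissive MT-4 cells as a Vif-specificity counter-screen. RN-18 was the positive control, and cells cultured without inhibitor were the negative control. "No activity" means no inhibition at 50 µM.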

Virion infectivity factor (Human immunodeficiency virus type 1 group M subtype B (isolate NY5)(HIV-1)), sequence (P12504 whole entry): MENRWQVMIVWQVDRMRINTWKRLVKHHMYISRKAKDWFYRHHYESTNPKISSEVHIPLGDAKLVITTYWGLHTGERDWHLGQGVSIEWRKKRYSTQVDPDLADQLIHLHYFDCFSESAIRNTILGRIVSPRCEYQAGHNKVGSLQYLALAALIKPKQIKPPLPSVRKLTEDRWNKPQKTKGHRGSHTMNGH

| SMILES | Activity |
| --- | --- |
| COC(=O)c1ccc(S(=O)(=O)c2ccccc2-c2cn(-c3c(OC)cccc3OC)nn2)cc1 | inactive |
| COc1ccccc1-n1cc(-c2ccccc2S(=O)(=O)c2ccc(N)cc2)nn1 | inactive |
| COc1ccc(OC)c(-n2cc(-c3ccccc3Sc3ccc(C(F)(F)F)cc3)nn2)c1 | inactive |
| COc1ccc(-n2cc(-c3ccccc3Sc3ccc(C(=O)O)cc3)nn2)c(OC)c1 | inactive |
| COc1ccc(-n2cc(-c3ccccc3S(=O)(=O)c3ccc(N)cc3)nn2)c(OC)c1 | inactive |
| COc1cccc(F)c1-n1cc(-c2ccccc2S(=O)(=O)c2ccc(C(=O)O)cc2)nn1 | inactive |
| COc1ccc(S(=O)(=O)c2ccccc2-c2cn(-c3ccc(OC)cc3OC)nn2)cc1 | inactive |
| COc1ccc(-n2cc(-c3ccccc3Sc3ccc([N+](=O)[O-])cc3)nn2)c(OC)c1 | inactive |
| COc1ccc(S(=O)(=O)c2ccccc2-c2cn(-c3c(F)cccc3OC)nn2)cc1 | inactive |
| COc1ccc(S(=O)(=O)c2ccccc2-c2cn(-c3c(OC)cccc3OC)nn2)cc1 | inactive |
| COc1ccccc1-n1cc(-c2ccccc2Sc2ccc(C(=O)O)cc2)nn1 | inactive |
| COC(=O)c1ccc(S(=O)(=O)c2ccccc2-c2cn(-c3ccccc3OC)nn2)cc1 | inactive |
| COc1ccc(-n2cc(-c3ccccc3Sc3ccc(N)cc3)nn2)c(OC)c1 | inactive |
| COc1cccc(-n2cc(-c3ccccc3S(=O)(=O)c3ccc(N)cc3)nn2)c1OC | inactive |
| COc1cccc(F)c1-n1cc(-c2ccccc2Sc2ccc(N)cc2)nn1 | inactive |
| COc1cccc(OC)c1-n1cc(-c2ccccc2S(=O)(=O)c2ccc([N+](=O)[O-])cc2)nn1 | inactive |
| COc1cccc(-n2cc(-c3ccccc3S(=O)(=O)c3ccc([N+](=O)[O-])cc3)nn2)c1OC | inactive |
| COc1ccc(S(=O)(=O)c2ccccc2-c2cn(-c3ccccc3OC)nn2)cc1 | inactive |
| COc1cccc(OC)c1-n1cc(-c2ccccc2S(=O)(=O)c2ccc(C(F)(F)F)cc2)nn1 | inactive |
| COc1ccc(Sc2ccccc2-c2cn(-c3ccccc3OC)nn2)cc1 | inactive |
| COc1cccc(OC)c1-n1cc(-c2ccccc2S(=O)(=O)c2ccc(C(=O)O)cc2)nn1 | inactive |

| SMILES | Activity |
| --- | --- |
| COc1ccc(Sc2ccccc2-c2cn(-c3c(F)cccc3OC)nn2)cc1 | inactive |
| COC(=O)c1ccc(Sc2ccccc2-c2cn(-c3ccccc3OC)nn2)cc1 | inactive |
| COC(=O)c1ccc(S(=O)(=O)c2ccccc2-c2cn(-c3c(F)cccc3OC)nn2)cc1 | inactive |
| COc1cccc(F)c1-n1cc(-c2ccccc2Sc2ccc([N+](=O)[O-])cc2)nn1 | inactive |
| COc1cccc(F)c1-n1cc(-c2ccccc2Sc2ccc(C(F)(F)F)cc2)nn1 | inactive |
| COc1cccc(OC)c1-n1cc(-c2ccccc2Sc2ccc([N+](=O)[O-])cc2)nn1 | inactive |
| COc1cccc(-n2cc(-c3ccccc3Sc3ccc(N)cc3)nn2)c1OC | inactive |
| COc1cccc(-n2cc(-c3ccccc3S(=O)(=O)c3ccc(C(=O)O)cc3)nn2)c1OC | inactive |
| COC(=O)c1ccc(S(=O)(=O)c2ccccc2-c2cn(-c3cc(OC)ccc3OC)nn2)cc1 | inactive |
| COc1cccc(-n2cc(-c3ccccc3Sc3ccc(C(=O)O)cc3)nn2)c1OC | inactive |
| COc1cccc(-n2cc(-c3ccccc3Sc3ccc(C(F)(F)F)cc3)nn2)c1OC | inactive |
| COc1ccccc1-n1cc(-c2ccccc2S(=O)(=O)c2ccc(C(=O)O)cc2)nn1 | inactive |
| COc1cccc(F)c1-n1cc(-c2ccccc2S(=O)(=O)c2ccc([N+](=O)[O-])cc2)nn1 | inactive |
| COc1ccc(Sc2ccccc2-c2cn(-c3c(OC)cccc3OC)nn2)cc1 | inactive |
| COc1ccc(-n2cc(-c3ccccc3S(=O)(=O)c3ccc(C(=O)O)cc3)nn2)c(OC)c1 | inactive |
| COc1ccc(-n2cc(-c3ccccc3Sc3ccc(C(F)(F)F)cc3)nn2)c(OC)c1 | inactive |
| COc1cccc(OC)c1-n1cc(-c2ccccc2Sc2ccc(C(=O)O)cc2)nn1 | inactive |
| COc1ccc(Sc2ccccc2-c2cn(-c3ccc(OC)cc3OC)nn2)cc1 | inactive |
| COc1cccc(OC)c1-n1cc(-c2ccccc2S(=O)(=O)c2ccc(N)cc2)nn1 | inactive |
| COc1ccccc1-n1cc(-c2ccccc2S(=O)(=O)c2ccc(C(F)(F)F)cc2)nn1 | inactive |
| COc1cccc(OC)c1-n1cc(-c2ccccc2Sc2ccc(C(F)(F)F)cc2)nn1 | inactive |

| SMILES | Activity |
| --- | --- |
| COc1cccc(F)c1-n1cc(-c2ccccc2S(=O)(=O)c2ccc(N)cc2)nn1 | inactive |
| COc1cccc(-n2cc(-c3ccccc3S(=O)(=O)c3ccc(C(F)(F)F)cc3)nn2)c1OC | inactive |
| COc1ccc(S(=O)(=O)c2ccccc2-c2cn(-c3cc(OC)ccc3OC)nn2)cc1 | inactive |
| COc1ccc(OC)c(-n2cc(-c3ccccc3Sc3ccc(C(=O)O)cc3)nn2)c1 | inactive |
| COc1ccc(OC)c(-n2cc(-c3ccccc3S(=O)(=O)c3ccc(C(F)(F)F)cc3)nn2)c1 | inactive |
| COc1ccc(S(=O)(=O)c2ccccc2-c2cn(-c3cccc(OC)c3OC)nn2)cc1 | inactive |
| COc1cccc(F)c1-n1cc(-c2ccccc2Sc2ccc(C(=O)O)cc2)nn1 | inactive |
| COc1cccc(F)c1-n1cc(-c2ccccc2S(=O)(=O)c2ccc(C(F)(F)F)cc2)nn1 | inactive |
| COc1ccccc1-n1cc(-c2ccccc2S(=O)(=O)c2ccc([N+](=O)[O-])cc2)nn1 | inactive |
| COC(=O)c1ccc(S(=O)(=O)c2ccccc2-c2cn(-c3cccc(OC)c3OC)nn2)cc1 | inactive |
| COc1ccc(OC)c(-n2cc(-c3ccccc3Sc3ccc(N)cc3)nn2)c1 | inactive |
| COc1ccc(Sc2ccccc2-c2cn(-c3cc(OC)ccc3OC)nn2)cc1 | inactive |
| COc1ccccc1-n1cc(-c2ccccc2Sc2ccc(N)cc2)nn1 | inactive |
| COC(=O)c1ccc(Sc2ccccc2-c2cn(-c3c(F)cccc3OC)nn2)cc1 | inactive |
| COc1cccc(OC)c1-n1cc(-c2ccccc2Sc2ccc(N)cc2)nn1 | inactive |
| COC(=O)c1ccc(S(=O)(=O)c2ccccc2-c2cn(-c3ccc(OC)cc3OC)nn2)cc1 | inactive |
| COc1ccc(-n2cc(-c3ccccc3S(=O)(=O)c3ccc(C(F)(F)F)cc3)nn2)c(OC)c1 | inactive |
| COc1ccc(-n2cc(-c3ccccc3S(=O)(=O)c3ccc([N+](=O)[O-])cc3)nn2)c(OC)c1 | inactive |
| COc1ccc(Sc2ccccc2-c2cn(-c3cccc(OC)c3OC)nn2)cc1 | inactive |

Each compound was assayed against Virion infectivity factor (Human immunodeficiency virus type 1 group M subtype B (isolate NY5)(HIV-1)) (UniProt P12504) (assay: Antagonist activity against HIV-1 GFP-tagged Vif in human HEK293FT cells co-expressing HA-tagged A3G assessed as downregulation of Vif expression expression at 50 uM measured after 16 hrs by immunoblotting method). Conditions: Human immunodeficiency virus 1.
Type: cell-based
How it was run: (§1)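 HEK293FT cells co-expressing HA-tagged A3G and either GFP-tagged Vif or Vif were incubated with or without compound (50 µM) for 16 h. Cell extracts were immunoblotted with anti-HA (A3G), anti-GFP (Vif) and anti-GAPDH antibodies. Untreated cells served as the comparison, and choline chloride was included as a negative control in the triazole series.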

| SMILES | Activity |
| --- | --- |
| COc1ccccc1-n1cc(-c2ccccc2S(=O)(=O)c2ccc(N)cc2)nn1 | Active |
| COc1ccccc1-c1nnc(-c2ccccc2Sc2ccc([N+](=O)[O-])cc2)o1 | Active |
| COc1ccccc1-n1cc(-c2ccccc2S(=O)(=O)c2ccc(C(=O)O)cc2)nn1 | Active |
| COc1ccccc1-n1nncc1-c1ccccc1Sc1ccc([N+](=O)[O-])cc1 | Active |

Each compound was assayed against Virion infectivity factor (Human immunodeficiency virus type 1 group M subtype B (isolate NY5)(HIV-1)) (UniProt P12504) (assay: Antagonist activity against HIV-1 GFP-tagged Vif in human HEK293FT cells co-expressing HA-tagged A3G assessed as upregulation of A3G levels at 50 uM measured after 16 hrs by immunoblotting method). Conditions: Human immunodeficiency virus 1.
Type: cell-based
How it was run: as §1

| SMILES | Activity |
| --- | --- |
| COc1ccccc1-n1cc(-c2ccccc2S(=O)(=O)c2ccc(N)cc2)nn1 | Active |
| COc1ccccc1-c1nnc(-c2ccccc2Sc2ccc([N+](=O)[O-])cc2)o1 | Active |
| COc1ccccc1-n1cc(-c2ccccc2S(=O)(=O)c2ccc(C(=O)O)cc2)nn1 | Active |
| COc1ccccc1-n1nncc1-c1ccccc1Sc1ccc([N+](=O)[O-])cc1 | Active |
